Tests used:
[1] = biological target: Glyceraldehyde-3-phosphate dehydrogenase (Homo sapiens, UniProt P04406); assay: Tested for the inhibitory activity against Glycosomal glyceraldehyde 3-phosphate dehydrogenase (gGAPDH) of human erythrocyte
[2] = Tested for the inhibitory activity against Glycosomal glyceraldehyde 3-phosphate dehydrogenase (gGAPDH) of Trypanosoma brucei
Method in brief: (§1)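 Recombinant glycosomal GAPDH overexpressed in E. coli and purified. Started with enzyme. Initial rates compared with a 5% DMSO control; NADH absorbance interference checked without enzyme. IC50 from ≥5 concentrations giving 5–80% inhibition.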

[3] = Tested for the inhibitory activity against Glycosomal glyceraldehyde 3-phosphate dehydrogenase (gGAPDH) of Leishmania mexicana; method in brief: as §1
[4] = Tested for the inhibitory activity against Glycosomal glyceraldehyd 3-phosphate dehydrogenase (gGAPDH) of Trypanosoma brucei
Method in brief: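 Recombinant T. brucei gGAPDH expressed in E. coli. Reaction started with enzyme; NADH absorbance read. Activity from initial rates versus a DMSO-only control. IC50 from at least five inhibitor concentrations giving 5–80% inhibition.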

Sequence of Glyceraldehyde-3-phosphate dehydrogenase (P04406 whole entry): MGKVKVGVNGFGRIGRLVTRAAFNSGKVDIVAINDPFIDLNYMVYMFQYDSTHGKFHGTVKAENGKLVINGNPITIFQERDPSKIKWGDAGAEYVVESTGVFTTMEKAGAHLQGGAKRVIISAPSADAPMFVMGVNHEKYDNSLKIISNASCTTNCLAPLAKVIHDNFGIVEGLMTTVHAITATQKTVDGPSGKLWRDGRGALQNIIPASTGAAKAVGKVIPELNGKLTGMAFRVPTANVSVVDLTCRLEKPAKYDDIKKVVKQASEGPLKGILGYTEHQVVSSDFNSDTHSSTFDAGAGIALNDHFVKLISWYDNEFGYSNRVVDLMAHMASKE

Compound	IC50 [1]	IC50 [2]	IC50 [3]	IC50 [4]
Nc1ncnc2c1ncn2[C@@H]1O[C@H](CO)[C@@H](O)[C@H]1NC(=O)c1cccs1	> 10 mM	5 mM	2.4 mM	
COc1cccc(C(=O)N[C@@H]2[C@H](O)[C@@H](CO)O[C@H]2n2cnc3c(N)ncnc32)c1	> 10 mM	2.2 mM	0.3 mM	
Cc1nc(N)c2ncn([C@@H]3O[C@H](CO)[C@@H](O)[C@H]3O)c2n1 [2-METHYLADENOSINE]	> 10 mM	8 mM	6 mM	

Now from value to compound:

IC50 [1]	IC50 [2]	IC50 [3]	IC50 [4]	Compound
10 mM	10 mM			Nc1ncnc2c1nc(-c1ccccc1)n2[C@@H]1O[C@H](CO)[C@@H](O)[C@H]1O
> 10 mM	6 mM	3.3 mM		Nc1ncnc2c1ncn2[C@@H]1O[C@H](CO)[C@@H](O)[C@H]1NC(=O)c1ccccc1
1.3 mM		0.5 mM	0.6 mM	Nc1ncnc2c1nc(-c1cccs1)n2[C@@H]1O[C@H](CO)C(O)[C@H]1O (single isomer, unassigned)
35 mM	100 mM	50 mM		Nc1ncnc2c1ncn2[C@@H]1O[C@H](CO)[C@@H](O)[C@H]1O [ADENOSINE]
